{"source": "ChEMBL document CHEMBL4840303", "about": "“Design, synthesis, biological evaluation and pharmacophore model analysis of novel tetrahydropyrrolo[3,4-c]pyrazol derivatives as potential TRKs inhibitors” (Eur J Med Chem, 2021)", "key": {"KM12 [1]": {"tested_on": "KM12", "experiment": "Cell cycle arrest in human KM12 cells assessed as accumulation of cells at S phase at 250 nM measured after 48 hrs by AnnexinV-FITC/PI staining based flowcytometry method relative to control", "format": "functional"}, "[2]": {"experiment": "Stability in human liver microsomes assessed as half life at 100 uM measured after 60 mins by LC-MS/MS analysis", "format": "ADME, Microsome", "settings": "1 h", "procedure,_shortened": "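Human liver microsomes diluted to 0.59 mg/mL working solution in 100 mM potassium phosphate, prewarmed 10 min at 37 °C; compound added from a 100 µM working solution. NADPH (in 10 mM MgCl2) added to one plate, buffer instead in no-cofactor control. Incubated at 37 °C, quenched at 5, 15, 30, 45, 60 min, centrifuged, analysed by LC-MS/MS.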"}, "KM12 [3]": {"tested_on": "KM12", "experiment": "Cell cycle arrest in human KM12 cells assessed as accumulation of cells at less G1 phase at 250 nM measured after 48 hrs by AnnexinV-FITC/PI staining based flowcytometry method relative to control", "format": "functional"}, "CYP2D6": {"target": "CYP2D6 (Homo sapiens, UniProt P10635)", "sequence (P10635 whole entry)": "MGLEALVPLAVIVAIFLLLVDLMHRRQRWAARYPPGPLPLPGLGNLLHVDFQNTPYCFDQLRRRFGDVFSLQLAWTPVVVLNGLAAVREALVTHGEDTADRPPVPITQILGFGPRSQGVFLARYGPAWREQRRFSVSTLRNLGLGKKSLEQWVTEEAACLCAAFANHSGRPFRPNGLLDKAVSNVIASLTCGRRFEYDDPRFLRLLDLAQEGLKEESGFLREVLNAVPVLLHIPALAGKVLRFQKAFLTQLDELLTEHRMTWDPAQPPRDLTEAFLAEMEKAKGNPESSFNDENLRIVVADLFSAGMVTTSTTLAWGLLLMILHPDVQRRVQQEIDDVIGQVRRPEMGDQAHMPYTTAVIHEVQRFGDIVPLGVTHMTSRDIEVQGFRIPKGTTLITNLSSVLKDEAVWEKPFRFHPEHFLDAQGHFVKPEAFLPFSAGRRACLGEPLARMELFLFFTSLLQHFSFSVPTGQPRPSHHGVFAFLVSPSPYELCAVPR", "experiment": "Inhibition of CYP2D6 in human liver microsomes at 10 uM preincubated for 10 mins followed by addition of NADPH and measured after 15 mins by LC-MS/MS analysis", "format": "ADME", "settings": "time 25 min", "procedure,_shortened": "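Pooled human liver microsomes (0.253 mg/mL) with test compound at 10 µM and probe substrates: phenacetin (CYP1A2), diclofenac (CYP2C9), S-mephenytoin (CYP2C19), dextromethorphan (CYP2D6), midazolam (CYP3A4). 10 min preincubation at 37 °C, NADPH-regenerating system added, 15 min at 37 °C. Stopped with cold acetonitrile containing tolbutamide/labetalol internal standards, centrifuged, supernatant read by LC-MS/MS; % inhibition.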"}, "[4]": {"experiment": "Stability in human plasma assessed as compound remaining incubated for 60 mins by LC-MS/MS analysis", "format": "ADME, cell-free", "settings": "read-out: Stability", "procedure,_shortened": "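Pooled frozen human plasma thawed at 37 °C, centrifuged to remove clots, pH adjusted to 7.4 if required. Spiked to 2 µM final (from 100 µM dosing solution), in duplicate, incubated at 37 °C in a water bath. Sampled at 0, 10, 30, 60 and 120 min, quenched with acetonitrile stop solution containing internal standards, centrifuged, and supernatant analysed by LC-MS/MS for percent remaining.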"}}, "data": [{"smiles": "CN1CCN(c2ccc(C(=O)Nc3n[nH]c4c3CN(Cc3cc(F)cc(F)c3)C4(C)C)cc2)CC1", "values": [{"measurement": "Activity", "setting": "KM12 [1]", "result": 8.17, "unit": "%"}, {"measurement": "t1/2", "setting": "[2]", "result": 29.6, "unit": "min"}, {"measurement": "Activity", "setting": "KM12 [3]", "result": 5.86, "unit": "%"}, {"measurement": "inhibition at 0.25 h, 10 µM", "setting": "CYP2D6", "result": 0, "unit": "%"}, {"measurement": "remaining at 1 h", "setting": "[4]", "result": 99.2, "unit": "%"}]}]}
